Columns and labels:
Pseudomonas aeruginosa [1] = experiment: Binding affinity to Pseudomonas aeruginosa PA-IIL assessed as change in entropy by isothermal titration calorimetry
Pseudomonas aeruginosa [2] = experiment: Binding affinity to Pseudomonas aeruginosa PA-IIL assessed as change in enthalpy by isothermal titration calorimetry
In short: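 Recombinant PAO1 LecB expressed in E. coli BL21(DE3), in TBS/Ca²⁺ pH 7.4. Ligand (500–1500 μM) titrated into 100 μM LecB at 25 °C with stirring: 19–39 injections, 240 s apart. First injection discarded. One-site binding model fit. Means from three independent titrations.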

TdeltaS (Pseudomonas aeruginosa [1]): 0.0717 kcal/mol | deltaH (Pseudomonas aeruginosa [2]): -7.46 kcal/mol
SMILES: C[C@@H]1O[C@H](O)[C@@H](O)[C@H](O)[C@@H]1O
